According to ChEMBL document CHEMBL1155459, “On-bead screening of a combinatorial fumaric acid derived peptide library yields antiplasmodial cysteine protease inhibitors with unusual peptide sequences” (J Med Chem, 2009):
Peptide text beside a SMILES is read from it.

Legend:
[1] = Inhibition of Plasmodium falciparum falcipain-2 after 12 hrs by fluorescence spectroscopy-based on-bead assay; set-up: concentration or dose not given beside the values; conditions: concentration not given here
Summary of the method: (§1)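 Library members on resin (PEGA, theoretical loading 0.40 mmol/g; added as DMSO suspension, 0.64 mM final inhibitor) preincubated with enzyme 12 h, then Cbz-Phe-Arg-AMC 40 μM added; AMC release followed by fluorescence (ex 380/em 460 nm). Kinetics compared with inhibitor-free amino-PEGA resin.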

[2] = molecular target: Rhodesain (Trypanosoma brucei rhodesiense) (UniProt Q95PM0); experiment: Inhibition of Trypanosoma brucei rhodesiense rhodesain after 12 hrs by fluorescence spectroscopy-based on-bead assay; set-up: concentration or dose not given beside the values; conditions: concentration not given here; summary of the method: as §1
Rhodesain (Trypanosoma brucei rhodesiense), sequence (Q95PM0 1-450): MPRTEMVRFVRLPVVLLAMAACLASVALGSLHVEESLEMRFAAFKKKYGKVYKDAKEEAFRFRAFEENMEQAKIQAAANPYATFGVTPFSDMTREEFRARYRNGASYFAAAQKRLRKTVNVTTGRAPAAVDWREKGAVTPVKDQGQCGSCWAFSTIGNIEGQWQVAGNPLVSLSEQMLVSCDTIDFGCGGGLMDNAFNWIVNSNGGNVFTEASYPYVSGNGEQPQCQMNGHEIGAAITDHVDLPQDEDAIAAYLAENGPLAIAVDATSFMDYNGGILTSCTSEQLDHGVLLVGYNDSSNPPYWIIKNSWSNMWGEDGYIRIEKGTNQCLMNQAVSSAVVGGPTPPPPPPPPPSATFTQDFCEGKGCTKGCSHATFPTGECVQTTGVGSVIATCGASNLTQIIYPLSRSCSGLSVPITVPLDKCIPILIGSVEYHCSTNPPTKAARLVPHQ

SMILES	inhibition [1]	inhibition [2]
CC(C)C[C@H](NC(=O)[C@@H](NC(=O)[C@H](C)NC(=O)/C=C/C(=O)NCC(=O)NCC(=O)N[C@@H](Cc1ccccc1)C(=O)O)c1ccccc1)C(=O)N[C@H](C(N)=O)C(C)C (HELM PEPTIDE1{[O=C(/C=C/C(=O)[*:2])NCC(=O)NCC(=O)N[C@@H](Cc1ccccc1)C(=O)O].A.[Phg].L.V.[am]}$$$$V2.0)	53%	54%
CC(C)[C@H](NC(=O)[C@@H](NC(=O)[C@@H](NC(=O)[C@H](C)NC(=O)/C=C/C(=O)NCC(=O)NCC(=O)N[C@@H](Cc1ccccc1)C(=O)O)c1ccccc1)C(C)C)C(N)=O (HELM PEPTIDE1{[O=C(/C=C/C(=O)[*:2])NCC(=O)NCC(=O)N[C@@H](Cc1ccccc1)C(=O)O].A.[Phg].V.V.[am]}$$$$V2.0)	56%	36%
CC(C)[C@H](NC(=O)[C@H](C)NC(=O)[C@H](Cc1ccccc1)NC(=O)[C@H](Cc1ccccc1)NC(=O)/C=C/C(=O)NCC(=O)NCC(=O)N[C@@H](Cc1ccccc1)C(=O)O)C(N)=O (HELM PEPTIDE1{[O=C(/C=C/C(=O)[*:2])NCC(=O)NCC(=O)N[C@@H](Cc1ccccc1)C(=O)O].F.F.A.V.[am]}$$$$V2.0)	43%	47%
CC(C)C[C@H](NC(=O)[C@H](Cc1ccccc1)NC(=O)[C@H](Cc1ccccc1)NC(=O)/C=C/C(=O)NCC(=O)NCC(=O)N[C@@H](Cc1ccccc1)C(=O)O)C(=O)N[C@H](C(N)=O)C(C)C (HELM PEPTIDE1{[O=C(/C=C/C(=O)[*:2])NCC(=O)NCC(=O)N[C@@H](Cc1ccccc1)C(=O)O].F.F.L.V.[am]}$$$$V2.0)	41%	52%
CC(C)[C@H](NC(=O)[C@@H](NC(=O)[C@H](Cc1ccccc1)NC(=O)[C@H](Cc1ccccc1)NC(=O)/C=C/C(=O)NCC(=O)NCC(=O)N[C@@H](Cc1ccccc1)C(=O)O)C(C)C)C(N)=O (HELM PEPTIDE1{[O=C(/C=C/C(=O)[*:2])NCC(=O)NCC(=O)N[C@@H](Cc1ccccc1)C(=O)O].F.F.V.V.[am]}$$$$V2.0)	60%	51%
CC[C@H](C)[C@H](NC(=O)[C@H](Cc1ccccc1)NC(=O)/C=C/C(=O)NCC(=O)NCC(=O)N[C@@H](Cc1ccccc1)C(=O)O)C(=O)N[C@@H](C)C(=O)N[C@H](C(N)=O)C(C)C (HELM PEPTIDE1{[O=C(/C=C/C(=O)[*:2])NCC(=O)NCC(=O)N[C@@H](Cc1ccccc1)C(=O)O].F.I.A.V.[am]}$$$$V2.0)	52%	30%
CC[C@H](C)[C@H](NC(=O)[C@H](Cc1ccccc1)NC(=O)/C=C/C(=O)NCC(=O)NCC(=O)N[C@@H](Cc1ccccc1)C(=O)O)C(=O)N[C@@H](CC(C)C)C(=O)N[C@H](C(N)=O)C(C)C (HELM PEPTIDE1{[O=C(/C=C/C(=O)[*:2])NCC(=O)NCC(=O)N[C@@H](Cc1ccccc1)C(=O)O].F.I.L.V.[am]}$$$$V2.0)	58%	73%
CC[C@H](C)[C@H](NC(=O)[C@H](Cc1ccccc1)NC(=O)/C=C/C(=O)NCC(=O)NCC(=O)N[C@@H](Cc1ccccc1)C(=O)O)C(=O)N[C@H](C(=O)N[C@H](C(N)=O)C(C)C)C(C)C (HELM PEPTIDE1{[O=C(/C=C/C(=O)[*:2])NCC(=O)NCC(=O)N[C@@H](Cc1ccccc1)C(=O)O].F.I.V.V.[am]}$$$$V2.0)	58%	50%
CC(C)C[C@H](NC(=O)[C@H](Cc1ccccc1)NC(=O)/C=C/C(=O)NCC(=O)NCC(=O)N[C@@H](Cc1ccccc1)C(=O)O)C(=O)N[C@@H](C)C(=O)N[C@H](C(N)=O)C(C)C (HELM PEPTIDE1{[O=C(/C=C/C(=O)[*:2])NCC(=O)NCC(=O)N[C@@H](Cc1ccccc1)C(=O)O].F.L.A.V.[am]}$$$$V2.0)	45%	71%
CC(C)C[C@H](NC(=O)[C@H](Cc1ccccc1)NC(=O)/C=C/C(=O)NCC(=O)NCC(=O)N[C@@H](Cc1ccccc1)C(=O)O)C(=O)N[C@H](C(=O)N[C@H](C(N)=O)C(C)C)C(C)C (HELM PEPTIDE1{[O=C(/C=C/C(=O)[*:2])NCC(=O)NCC(=O)N[C@@H](Cc1ccccc1)C(=O)O].F.L.V.V.[am]}$$$$V2.0)	46%	58%
CC(C)[C@H](NC(=O)[C@H](C)NC(=O)[C@@H](NC(=O)[C@H](Cc1ccccc1)NC(=O)/C=C/C(=O)NCC(=O)NCC(=O)N[C@@H](Cc1ccccc1)C(=O)O)C1CCCCC1)C(N)=O (HELM PEPTIDE1{[O=C(/C=C/C(=O)[*:2])NCC(=O)NCC(=O)N[C@@H](Cc1ccccc1)C(=O)O].F.[O=C([C@@H](N[*:1])C1CCCCC1)[*:2]].A.V.[am]}$$$$V2.0)	65%	48%
CC(C)C[C@H](NC(=O)[C@@H](NC(=O)[C@H](Cc1ccccc1)NC(=O)/C=C/C(=O)NCC(=O)NCC(=O)N[C@@H](Cc1ccccc1)C(=O)O)C1CCCCC1)C(=O)N[C@H](C(N)=O)C(C)C (HELM PEPTIDE1{[O=C(/C=C/C(=O)[*:2])NCC(=O)NCC(=O)N[C@@H](Cc1ccccc1)C(=O)O].F.[O=C([C@@H](N[*:1])C1CCCCC1)[*:2]].L.V.[am]}$$$$V2.0)	40%	57%
CC(C)[C@H](NC(=O)[C@@H](NC(=O)[C@@H](NC(=O)[C@H](Cc1ccccc1)NC(=O)/C=C/C(=O)NCC(=O)NCC(=O)N[C@@H](Cc1ccccc1)C(=O)O)C1CCCCC1)C(C)C)C(N)=O (HELM PEPTIDE1{[O=C(/C=C/C(=O)[*:2])NCC(=O)NCC(=O)N[C@@H](Cc1ccccc1)C(=O)O].F.[O=C([C@@H](N[*:1])C1CCCCC1)[*:2]].V.V.[am]}$$$$V2.0)	48%	49%
CC(C)[C@H](NC(=O)[C@H](C)NC(=O)[C@@H](NC(=O)[C@H](Cc1ccccc1)NC(=O)/C=C/C(=O)NCC(=O)NCC(=O)N[C@@H](Cc1ccccc1)C(=O)O)c1ccccc1)C(N)=O (HELM PEPTIDE1{[O=C(/C=C/C(=O)[*:2])NCC(=O)NCC(=O)N[C@@H](Cc1ccccc1)C(=O)O].F.[Phg].A.V.[am]}$$$$V2.0)	62%	51%
CC(C)C[C@H](NC(=O)[C@@H](NC(=O)[C@H](Cc1ccccc1)NC(=O)/C=C/C(=O)NCC(=O)NCC(=O)N[C@@H](Cc1ccccc1)C(=O)O)c1ccccc1)C(=O)N[C@H](C(N)=O)C(C)C (HELM PEPTIDE1{[O=C(/C=C/C(=O)[*:2])NCC(=O)NCC(=O)N[C@@H](Cc1ccccc1)C(=O)O].F.[Phg].L.V.[am]}$$$$V2.0)	40%	71%
CC(C)[C@H](NC(=O)[C@@H](NC(=O)[C@@H](NC(=O)[C@H](Cc1ccccc1)NC(=O)/C=C/C(=O)NCC(=O)NCC(=O)N[C@@H](Cc1ccccc1)C(=O)O)c1ccccc1)C(C)C)C(N)=O (HELM PEPTIDE1{[O=C(/C=C/C(=O)[*:2])NCC(=O)NCC(=O)N[C@@H](Cc1ccccc1)C(=O)O].F.[Phg].V.V.[am]}$$$$V2.0)	35%	68%
CC(C)[C@H](NC(=O)[C@H](C)NC(=O)[C@H](Cc1ccccc1)NC(=O)[C@H](CC(N)=O)NC(=O)/C=C/C(=O)NCC(=O)NCC(=O)N[C@@H](Cc1ccccc1)C(=O)O)C(N)=O (HELM PEPTIDE1{[O=C(/C=C/C(=O)[*:2])NCC(=O)NCC(=O)N[C@@H](Cc1ccccc1)C(=O)O].N.F.A.V.[am]}$$$$V2.0)	61%	66%
CC(C)[C@H](NC(=O)[C@@H](NC(=O)[C@H](Cc1ccccc1)NC(=O)[C@H](CC(N)=O)NC(=O)/C=C/C(=O)NCC(=O)NCC(=O)N[C@@H](Cc1ccccc1)C(=O)O)C(C)C)C(N)=O (HELM PEPTIDE1{[O=C(/C=C/C(=O)[*:2])NCC(=O)NCC(=O)N[C@@H](Cc1ccccc1)C(=O)O].N.F.V.V.[am]}$$$$V2.0)	40%	28%
CC[C@H](C)[C@H](NC(=O)[C@H](CC(N)=O)NC(=O)/C=C/C(=O)NCC(=O)NCC(=O)N[C@@H](Cc1ccccc1)C(=O)O)C(=O)N[C@@H](C)C(=O)N[C@H](C(N)=O)C(C)C (HELM PEPTIDE1{[O=C(/C=C/C(=O)[*:2])NCC(=O)NCC(=O)N[C@@H](Cc1ccccc1)C(=O)O].N.I.A.V.[am]}$$$$V2.0)	63%	55%
CC[C@H](C)[C@H](NC(=O)[C@H](CC(N)=O)NC(=O)/C=C/C(=O)NCC(=O)NCC(=O)N[C@@H](Cc1ccccc1)C(=O)O)C(=O)N[C@@H](CC(C)C)C(=O)N[C@H](C(N)=O)C(C)C (HELM PEPTIDE1{[O=C(/C=C/C(=O)[*:2])NCC(=O)NCC(=O)N[C@@H](Cc1ccccc1)C(=O)O].N.I.L.V.[am]}$$$$V2.0)	61%	68%
CC[C@H](C)[C@H](NC(=O)[C@H](CC(N)=O)NC(=O)/C=C/C(=O)NCC(=O)NCC(=O)N[C@@H](Cc1ccccc1)C(=O)O)C(=O)N[C@H](C(=O)N[C@H](C(N)=O)C(C)C)C(C)C (HELM PEPTIDE1{[O=C(/C=C/C(=O)[*:2])NCC(=O)NCC(=O)N[C@@H](Cc1ccccc1)C(=O)O].N.I.V.V.[am]}$$$$V2.0)	57%	39%
CC(C)C[C@H](NC(=O)[C@H](CC(N)=O)NC(=O)/C=C/C(=O)NCC(=O)NCC(=O)N[C@@H](Cc1ccccc1)C(=O)O)C(=O)N[C@H](C(=O)N[C@H](C(N)=O)C(C)C)C(C)C (HELM PEPTIDE1{[O=C(/C=C/C(=O)[*:2])NCC(=O)NCC(=O)N[C@@H](Cc1ccccc1)C(=O)O].N.L.V.V.[am]}$$$$V2.0)	48%	52%
CC(C)C[C@H](NC(=O)[C@@H](NC(=O)[C@H](CC(N)=O)NC(=O)/C=C/C(=O)NCC(=O)NCC(=O)N[C@@H](Cc1ccccc1)C(=O)O)C1CCCCC1)C(=O)N[C@H](C(N)=O)C(C)C (HELM PEPTIDE1{[O=C(/C=C/C(=O)[*:2])NCC(=O)NCC(=O)N[C@@H](Cc1ccccc1)C(=O)O].N.[O=C([C@@H](N[*:1])C1CCCCC1)[*:2]].L.V.[am]}$$$$V2.0)	45%	69%
CC(C)[C@H](NC(=O)[C@H](C)NC(=O)[C@@H](NC(=O)[C@H](CC(N)=O)NC(=O)/C=C/C(=O)NCC(=O)NCC(=O)N[C@@H](Cc1ccccc1)C(=O)O)c1ccccc1)C(N)=O (HELM PEPTIDE1{[O=C(/C=C/C(=O)[*:2])NCC(=O)NCC(=O)N[C@@H](Cc1ccccc1)C(=O)O].N.[Phg].A.V.[am]}$$$$V2.0)	64%	48%
